Compounds with a hit are over-represented: about 3.3% of the library has one in this group of screens.
HGIII-sPLA2 inh: Blocks human group III sPLA2 activity. inhibition, % at 12.2 µM. 0.56% of 370,000 active. QFRET BODIPY PC-A2 liposome hydrolysis, fluorescence;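 active means inhibition above mean plus 3 SD of compounds lying within the high and low control bounds, cut at about 19% in these data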;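 further: 0% = median of test compound wells and 100% = no enzyme DMSO wells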
Arr AP2 block: blocks beta-arrestin peptide binding to AP2 adaptin; FITC-arrestin peptide / GST-AP2 beads, flow cytometry; AP2 beta2 appendage carries R879A mutation; inhibition, % at 10 µM; AID 504490; 0.31% of 340,000 active;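 active means inhibition above a set limit, near 3 SD of compounds lacking own fluorescence, cut at about 54% in these data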;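 further: plate controls were DMSO wells for no effect and 5 µM unlabelled arrestin peptide for full effect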
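system = GST-tagged AP2 beta2-adaptin appendage (R879A) on 4 µm glutathione beads | reagent = FITC-labelled arrestin peptide probe, 50 nM final | schedule = compound with beads 12 min RT, then probe 1 h RT | signal = HyperCyt-sampled flow cytometry, FL1 channel, ex 488/em 535 nm | read-out = percent response from loss of bead-bound FITC fluorescence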
CendR NRP1 mod: modulators of CendR peptide binding to human neuropilin-1. O14786. FAM-RPARPAR peptide binding to NRP-1, fluorescence polarization. inhibition, % at 25 µM. 0.85% of 360,000 active. AID 602438;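 active means inhibition or corrected inhibition above about 18%, plus a signal ratio from 0.5 to 1.5, limit read from the data, passing the limit was not always enough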
Target sequence (O14786 whole entry, looked up): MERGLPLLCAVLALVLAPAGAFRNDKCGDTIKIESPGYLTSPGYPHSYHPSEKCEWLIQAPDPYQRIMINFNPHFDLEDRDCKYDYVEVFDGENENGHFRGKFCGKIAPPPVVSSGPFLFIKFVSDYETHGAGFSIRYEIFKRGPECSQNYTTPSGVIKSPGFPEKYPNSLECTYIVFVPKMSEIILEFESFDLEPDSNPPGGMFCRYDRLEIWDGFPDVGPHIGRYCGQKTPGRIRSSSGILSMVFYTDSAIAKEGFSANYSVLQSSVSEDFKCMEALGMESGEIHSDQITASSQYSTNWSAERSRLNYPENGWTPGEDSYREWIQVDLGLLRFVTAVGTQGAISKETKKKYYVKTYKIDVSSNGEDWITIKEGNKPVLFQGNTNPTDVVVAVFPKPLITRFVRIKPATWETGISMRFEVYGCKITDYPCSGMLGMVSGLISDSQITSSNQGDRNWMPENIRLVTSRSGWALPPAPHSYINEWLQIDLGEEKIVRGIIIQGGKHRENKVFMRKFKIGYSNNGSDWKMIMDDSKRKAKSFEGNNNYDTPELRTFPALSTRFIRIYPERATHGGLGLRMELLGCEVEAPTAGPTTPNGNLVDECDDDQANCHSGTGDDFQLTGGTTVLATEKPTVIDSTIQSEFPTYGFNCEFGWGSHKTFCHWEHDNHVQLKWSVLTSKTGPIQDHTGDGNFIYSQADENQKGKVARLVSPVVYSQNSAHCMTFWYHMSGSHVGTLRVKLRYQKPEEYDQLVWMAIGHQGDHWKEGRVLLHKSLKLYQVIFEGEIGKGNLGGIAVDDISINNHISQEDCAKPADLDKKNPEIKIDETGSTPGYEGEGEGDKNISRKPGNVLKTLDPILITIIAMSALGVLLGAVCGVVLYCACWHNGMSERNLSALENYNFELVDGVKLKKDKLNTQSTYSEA
M18AAP inhibitor: blocks P. falciparum M18 aspartyl aminopeptidase; recombinant PfM18AAP, H-Glu-NHMec fluorogenic cleavage; inhibition, % at 7.35 µM; 1.2% of 290,000 active;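 active means inhibition above the campaign mean inhibition over all tested compounds plus 3 SD, cut at about 28% in these data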;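 further: 0% = plate median of test compound wells and 100% = 2 mM ZnCl2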
Lipid droplet: modulators of hepatic lipid droplet formation; AID 1656; 0.4% of 240,000 active; AML12 mouse hepatocytes, oleate lipid droplets, BODIPY imaging; inhibition, % at 6.5 µM;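 active means lipid droplet intensity inhibited by at least 50%, with more than 500 cells counted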
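Assay system: AML12 hepatocytes (mouse) / Also added: 100 µM oleic acid challenge / Times: overnight treatment with compound plus oleate / Detection: high-content imaging of BODIPY-stained droplets and DAPI nuclei / Evaluation: % inhibition of lipid droplet signal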
HTR2A ag: agonists of mouse serotonin 5-HT2A receptor (HTR2A) | CHO-K1 mHTR2A beta-arrestin complementation, luminescence; percent of 30 µM serotonin response | P35363 | activation, % at 7.6 µM | AID 624169 | 0.66% of 360,000 active;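 active means activation above a run cutoff, the mean activation of all tested compounds plus 3 SD, cut at about 14% in these data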;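 further: 0% = plate median of compound wells and 100% = 30 µM serotonin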
hGIII sPLA2 conf: human GIII-sPLA2 inhibition, confirmation | 34% of 2,000 active | shares compounds with HGIII-sPLA2 inh | inhibition, % at 12.2 µM | recombinant hGIII-sPLA2, BODIPY PC-A2 QFRET fluorescence;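 active means mean inhibition across triplicates above the hit cutoff set in the earlier primary screen, cut at about 19% in these data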;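 further: 0% = enzyme with DMSO and 100% = DMSO wells lacking enzyme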
BODIPY interf: 535nm fluorescence interference, HGIII-sPLA2 counter-screen; shares compounds with HGIII-sPLA2 inh; BODIPY FL product fluorescence interference, QFRET; inhibition, % at 12.2 µM; 8.5% of 2,000 active;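 active means average inhibition above the solvent-only control mean plus 3 SD, cut at about 6% in these data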;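 further: 0% = DMSO with substrate plus product and 100% = DMSO with substrate alone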
535nm interf DR: 535nm optical interference dose response, HGIII-sPLA2 counter-screen | shares compounds with HGIII-sPLA2 inh | BODIPY FL product fluorescence interference, cell-free | IC50, µM | 240 tested, under 10 active | AID 743455;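 active means IC50 at or below 10 µM; inactive means IC50 above 10 µM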
* marks the source's active call; other numbers are inactive results; nt = not tested or not shown.

SMILES	HGIII-sPLA2 inh	Arr AP2 block	CendR NRP1 mod	M18AAP inhibitor	Lipid droplet	HTR2A ag	hGIII sPLA2 conf	BODIPY interf	others
COc1ccc(/C(C)=N/NC(=S)NCCc2ccccc2)c(O)c1	44*	-6	-10	7	0	-7	7	8.2*
Cc1nc2sc(C(=O)Nc3ccccc3Cc3ccccc3)c(C)c2c(=O)[nH]1	17	-8	-4	-20	4	0	nt	nt
COc1ccc(C(=O)OCC(=O)Nc2sccc2C(N)=O)cc1[N+](=O)[O-]	15	-13	-3	nt	nt	2	nt	nt
COCc1cn(CC(C)n2c(=O)c3ccccc3n2Cc2cc(C(C)C)no2)nn1 (configuration not stated)	-5	nt	8	nt	nt	-1	nt	nt
CCS(=O)(=O)N1CCC(C(=O)NCc2cccnc2)CC1	20*	0	-4	-1	nt	1	-2	-2
CCc1nc2ccc(C(=O)NCc3ccccc3OC)cn2c1N(C)Cc1ccc(N(C)C)cc1	7	nt	3	nt	nt	-8	nt	nt
O=C1S/C(=C\C=C\c2ccco2)C(=O)N1c1ccccc1	28*	3	-29	15	13	1	2	-2
O=C(OCC(=O)C12CC3CC(CC(C3)C1)C2)c1ccccc1O	19*	5	-7	nt	nt	10	-6	-4
O=c1c2c3c(sc2nc(N2CCNCC2)n1CCc1ccccc1)CCCCC3	20*	-11	12	-3	-2	-2	2	-32
COc1ccc(C(=O)c2[nH]c(N)c(C(=O)c3c[nH]c4ccccc34)c2-c2ccc(OC)cc2)cc1	-26	nt	nt	nt	nt	nt	nt	nt
CC(C)C[C@@H]1COc2cccc(N3CCCC3)c2S(=O)(=O)N1	10	nt	nt	nt	nt	nt	nt	nt
O=C(CN1C(=O)NC2(CCCC2)C1=O)NCc1ccc(F)cc1	-3	4	12	nt	nt	2	nt	nt
Cc1ccc(/C=N/n2c(-c3ccco3)n[nH]c2=S)cc1	22*	-15	-8	14	-1	2	12	-1
CC(C)N1CCCCC(NC(=O)c2ccccc2)C1=O (configuration not stated)	22*	nt	nt	nt	nt	nt	0	-5
CCC(Oc1ccccc1)C(=O)Nc1ccccc1OC (configuration not stated)	-7	-3	-13	2	-3	-2	nt	nt
COc1ccc(C(=O)/C=C2\Sc3ccccc3N2C)cc1	8	10	-19	19	2	2	nt	nt
COc1ccccc1-n1cc(-c2ccccc2)[nH]c1=S	10	-9	9	14	-1	3	nt	nt
Cc1cccc(C(=O)N[C@H]2CC[C@@]34CCCN3C(=O)CCC[C@H]4[C@H]2C)c1	2	nt	nt	nt	nt	nt	nt	nt
COc1cc2c3c(c1)C(C)CC(C)(C)N3C(=O)C2=O (configuration not stated)	24*	-4	0	3	13	-2	13	4
CCC1CCCCN1C(=S)NC(=O)c1cc(S(=O)(=O)N2CCOCC2)ccc1C (configuration not stated)	20*	-9	-5	-10	18	-1	11	-1
O=C(NCc1ccccc1)C(c1ccc(C(F)(F)F)cc1)N1CCN(CCN2CCOCC2)CC1 (configuration not stated)	12	nt	-2	nt	nt	-4	nt	nt
CCOC(=O)NN1C(=O)c2ccccc2NC1c1ccccc1 (configuration not stated)	30*	30	-5	-2	-3	0	1	-7
O=C(NNC(=S)Nc1ccc(F)cc1)c1cccc([N+](=O)[O-])c1	25*	-15	5	9	-25	0	31*	0
CSc1cccc(NC(=S)N2CCC(N(C)C3CCCC3)CC2)c1	19*	-17	-3	8	8	4	11	-17
C[C@@H]1CCCCO[C@@H](CN(C)S(=O)(=O)c2ccccc2)[C@@H](C)CN([C@H](C)CO)C(=O)c2cc(NS(=O)(=O)c3ccc(F)cc3)ccc2O1	-39	nt	-5	nt	nt	10	nt	nt
SMILES	HGIII-sPLA2 inh	Arr AP2 block	CendR NRP1 mod	M18AAP inhibitor	Lipid droplet	HTR2A ag	hGIII sPLA2 conf	BODIPY interf	others
CCN(Cc1ccccc1)C(=O)c1cccc(OC2CCN(C(=O)C3CC3)CC2)c1	-3	-2	10	0	-41	7	nt	nt
O=C(CCN1C(=O)/C(=C/c2ccccc2Cl)SC1=S)NNC(=O)c1ccccc1O	20*	4	-8	17	-3	7	30*	1	535nm interf DR=>122
Cn1c(NC(=S)Nc2ccccc2)nc2ccccc21	39*	34	-3	8	0	-3	35*	6.3*
Cc1ccccc1Br	3	nt	nt	nt	nt	nt	nt	nt
Cn1cccc1CC(=O)NNC(=S)Nc1ccc(Cl)cc1	24*	8	11	-1	-3	0	27*	2
COC(=O)[C@]12C[C@H](CC(=O)NCc3ccc(C)o3)C(=O)N(Cc3ccco3)C1=C[C@H](C1CCCC1)O[C@@H]2C	-7	nt	nt	nt	nt	nt	nt	nt
OC[C@@H](O)[C@H](O)C(/C=N/Nc1ccccc1)=N\Nc1ccccc1	20*	-12	-19	9	22	-2	23*	3
CCN(CC)S(=O)(=O)c1cccc(C(=O)N/N=C/c2cccc(O)c2O)c1	23*	49	2	21	-15	-3	12	4
COc1cc(Sc2ccc(C)cc2)c(OC)cc1N	22*	5	-4	1	nt	-5	38*	9.1*
Clc1ccccc1Nc1nc(NCC2CC2)nc2ccsc12	-8	nt	10	nt	nt	-9	nt	nt
CSc1n[nH]c(=O)n1-c1cccc(Cl)c1	20*	13	15	-14	0	5	-1	-6
CC(=O)Oc1ccc2oc(/C=C/N(C)C)c([N+](=O)[O-])c2c1	2	-7	-35	6	14	0	nt	nt
COc1ccc(C(=O)C2(C(=O)NCc3ccccc3)CC(c3ccccn3)=NO2)cc1 (configuration not stated)	4	nt	nt	nt	nt	nt	nt	nt
Cc1cc(C(=O)NNC(=S)NC(C)c2ccccc2)c2ccccc2n1 (configuration not stated)	24*	22	4	6	nt	-2	29*	-7	535nm interf DR=>122
O=[N+]([O-])c1cccnc1N/N=C/c1ccccc1O	1	12	0	9	-1	-2	nt	nt
CC(=O)N1CCOc2ccc(S(=O)(=O)N3CCC(C(=O)NCc4ccc(Cl)cc4)CC3)cc21	-3	nt	12	nt	nt	3	nt	nt

Screening results as filed in PubChem.
